Measurements as given in ChEMBL document CHEMBL1139506, “Effect on K(ATP) channel activation properties and tissue selectivity of the nature of the substituent in the 7- and the 3-position of 4H-1,2,4-benzothiadiazine 1,1-dioxides” (J Med Chem, 2005).

Key:
[1] = species on record: Rattus norvegicus; experiment: Effect on insulin secretion from rat pancreatic islets at 1 uM concentration (n=15); type: functional
Summary of the method: (§1)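 Islets isolated by collagenase from fed Wistar rats (180-220 g); groups of 10 preincubated 30 min, 37 °C, in bicarbonate salt medium with 2.8 mM glucose, 0.5% dialyzed albumin, O2/CO2 95:5. Then incubated 90 min, 37 °C, with 16.7 mM glucose plus drug. Insulin measured by radioimmunoassay against rat insulin standard; expressed as % of drug-free 16.7 mM glucose control; mean ± SEM (n).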

[2] = species on record: Rattus norvegicus; experiment: Concentration required for 50% inhibition of insulin release in rat pancreatic B-cells; type: functional, cell-based
[3] = species on record: Rattus norvegicus; experiment: ED50/IC50 ratio was determined; type: functional
[4] = species on record: Rattus norvegicus; experiment: Concentration giving 50% relaxation of the 30 mM KCl-induced contraction of rat aortic rings (n=11); conditions: Aorta, read-out: ED50
[5] = species on record: Rattus norvegicus; experiment: Effect on insulin secretion from rat pancreatic islets at 50 uM concentration (n=16); type: functional; summary of the method: as §1
[6] = species on record: Rattus norvegicus; experiment: Effect on insulin secretion from rat pancreatic islets at 10 uM concentration (n=16); type: functional; summary of the method: as §1
[7] = species on record: Rattus norvegicus; experiment: Concentration giving 50% relaxation of the 30 mM KCl-induced contraction of rat aortic rings (n=6); type: functional; conditions: Aorta, read-out: ED50 (the source's name)
Summary of the method: (§2)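 Endothelium-denuded transverse aortic rings (3-4 mm) from fed Wistar rats (180-200 g); isometric tension by force transducer. After 60 min equilibration, contracted with 30 mM KCl; at stable tension, drug added cumulatively until maximal relaxation or up to 0.3 mM. Relaxation expressed as % of KCl contraction; ED50 (50% inhibition of KCl plateau) from dose curves; mean ± SEM (n).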

[8] = species on record: Rattus norvegicus; experiment: Effect on insulin secretion from rat pancreatic islets at 50 uM concentration (n=12); type: functional; summary of the method: as §1
[9] = species on record: Rattus norvegicus; experiment: Effect on insulin secretion from rat pancreatic islets at 10 uM concentration (n=15); type: functional; summary of the method: as §1
[10] = species on record: Rattus norvegicus; experiment: Effect on insulin secretion from rat pancreatic islets at 1 uM concentration (n=14); type: functional; summary of the method: as §1
[11] = species on record: Rattus norvegicus; experiment: Effect on insulin secretion from rat pancreatic islets at 10 uM concentration (n=22); type: functional; summary of the method: as §1
[12] = species on record: Rattus norvegicus; experiment: Effect on insulin secretion from rat pancreatic islets at 50 uM concentration (n=20); type: functional; summary of the method: as §1
[13] = species on record: Rattus norvegicus; experiment: Concentration giving 50% relaxation of the 30 mM KCl-induced contraction of rat aortic rings (n=8); type: functional, Aorta; conditions: read-out: ED50 (the source's name); summary of the method: as §2
[14] = species on record: Rattus norvegicus; experiment: Effect on insulin secretion from rat pancreatic islets at 50 uM concentration (n=18); type: functional; summary of the method: as §1
[15] = species on record: Rattus norvegicus; experiment: Concentration required for relaxation of the 30 mM KCl-induced contraction of rat aortic rings (n=4); type: functional; conditions: Aorta, read-out: ED50 (the source's name); summary of the method: as §2
[16] = species on record: Rattus norvegicus; experiment: Effect on insulin secretion from rat pancreatic islets at 10 uM concentration (n=12); type: functional; summary of the method: as §1
[17] = species on record: Rattus norvegicus; experiment: Effect on insulin secretion from rat pancreatic islets at 1 uM concentration (n=23); type: functional; summary of the method: as §1
[18] = species on record: Rattus norvegicus; experiment: Effect on insulin secretion from rat pancreatic islets at 50 uM concentration (n=14); type: functional; summary of the method: as §1
[19] = species on record: Rattus norvegicus; experiment: Effect on insulin secretion from rat pancreatic islets at 10 uM concentration (n=37); type: functional
[20] = Ionization constant was determined; type: physicochemical
Summary of the method: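 Ionization constant found by UV spectroscopy in aqueous buffers spanning pH 5 to 12; pKa calculated with the Debye-Hückel equation at the absorbance maximum of the basic form.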

[21] = species on record: Rattus norvegicus; experiment: Effect on insulin secretion from rat pancreatic islets at 50 uM concentration (n=21); type: functional; summary of the method: as §1
[22] = species on record: Rattus norvegicus; experiment: Concentration giving 50% relaxation of the 30 mM KCl-induced contraction of rat aortic rings (n=7); type: functional; conditions: Aorta, read-out: ED50 (the source's name); summary of the method: as §2
[23] = species on record: Rattus norvegicus; experiment: Concentration giving 50% relaxation of the 30 mM KCl-induced contraction of rat aortic rings (n=5); type: functional; conditions: Aorta, read-out: ED50 (the source's name); summary of the method: as §2
[24] = species on record: Rattus norvegicus; experiment: Effect on insulin secretion from rat pancreatic islets at 10 uM concentration (n=24); type: functional; summary of the method: as §1
[25] = species on record: Rattus norvegicus; experiment: Effect on insulin secretion from rat pancreatic islets at 1 uM concentration (n=20); type: functional; summary of the method: as §1
[26] = species on record: Rattus norvegicus; experiment: Effect on insulin secretion from rat pancreatic islets at 10 uM concentration (n=14); type: functional; summary of the method: as §1
[27] = species on record: Rattus norvegicus; experiment: Effect on insulin secretion from rat pancreatic islets at 50 uM concentration (n=13); type: functional; summary of the method: as §1
[28] = species on record: Rattus norvegicus; experiment: Concentration giving 50% relaxation of the 30 mM KCl-induced contraction of rat aortic rings (n=3); type: functional; conditions: Aorta, read-out: ED50 (the source's name); summary of the method: as §2
[29] = species on record: Rattus norvegicus; experiment: Effect on insulin secretion from rat pancreatic islets at 50 uM concentration (n=9); type: functional; summary of the method: as §1
[30] = species on record: Rattus norvegicus; experiment: Effect on insulin secretion from rat pancreatic islets at 10 uM concentration (n=21); type: functional; summary of the method: as §1
[31] = species on record: Rattus norvegicus; experiment: Effect on insulin secretion from rat pancreatic islets at 1 uM concentration (n=16); type: functional; summary of the method: as §1
[32] = species on record: Rattus norvegicus; experiment: Effect on insulin secretion from rat pancreatic islets at 50 uM concentration (n=11); type: functional; summary of the method: as §1
[33] = species on record: Rattus norvegicus; experiment: Effect on insulin secretion from rat pancreatic islets at 10 uM concentration (n=13); type: functional; summary of the method: as §1
[34] = species on record: Rattus norvegicus; experiment: Effect on insulin secretion from rat pancreatic islets at 10 uM concentration (n=23); type: functional; summary of the method: as §1
[35] = species on record: Rattus norvegicus; experiment: Effect on insulin secretion from rat pancreatic islets at 1 uM concentration (n=22); type: functional; summary of the method: as §1
[36] = species on record: Rattus norvegicus; experiment: Concentration giving 50% relaxation of the 30 mM KCl-induced contraction of rat aortic rings (n=10); type: functional; conditions: Aorta, read-out: ED50 (the source's name); summary of the method: as §2
[37] = species on record: Rattus norvegicus; experiment: Effect on insulin secretion from rat pancreatic islets at 10 uM concentration (n=32); type: functional
[38] = species on record: Rattus norvegicus; experiment: Effect on insulin secretion from rat pancreatic islets at 1 uM concentration (n=31); type: functional
[39] = species on record: Rattus norvegicus; experiment: Effect on insulin secretion from rat pancreatic islets at 50 uM concentration (n=35); type: functional
[40] = species on record: Rattus norvegicus; experiment: Concentration required for relaxation of the 30 mM KCl-induced contraction of rat aortic rings; type: functional; conditions: Aorta; summary of the method: as §2
[41] = species on record: Rattus norvegicus; experiment: Effect on insulin secretion from rat pancreatic islets at 50 uM concentration (n=23); type: functional; summary of the method: as §1
[42] = species on record: Rattus norvegicus; experiment: Effect on insulin secretion from rat pancreatic islets at 1 uM concentration (n=19); type: functional; summary of the method: as §1

CC1=Nc2ccc(Cl)cc2S(=O)(=O)N1 [DIAZOXIDE]
Residual insulin release [1]: 87.5%
IC50 [2]: 22.6 µM
Ratio [3]: 1
EC50 [4]: 22.4 µM
Residual insulin release [5]: 26.7%
Residual insulin release [6]: 73.9%

COc1ccc2c(c1)S(=O)(=O)NC(NC1CCC1)=N2
EC50 [7]: 157 µM
Residual insulin release [8]: 4%
IC50 [2]: 2.2 µM
Ratio [3]: 72
Residual insulin release [9]: 14.1%
Residual insulin release [10]: 71.3%

COC(=O)c1ccc2c(c1)S(=O)(=O)NC(NC(C)C)=N2
Residual insulin release [11]: 95.7%
Residual insulin release [12]: 94.3%
EC50 ([13]; Rattus norvegicus, Aorta): > 200 µM

CCC(C)NC1=NS(=O)(=O)c2cc([N+](=O)[O-])ccc2N1 (centres undefined)
Residual insulin release [14]: 63.3%
EC50 [15]: 6.1 µM

CCNC1=NS(=O)(=O)c2cc(C)ccc2N1
Residual insulin release [16]: 8.6%
EC50 [7]: 210 µM
IC50 [2]: 2.5 µM
Ratio [3]: 84
Residual insulin release [17]: 83.8%

CC(C)NC1=NS(=O)(=O)c2cc([N+](=O)[O-])ccc2N1
Residual insulin release [18]: 4.8%
Residual insulin release [19]: 64%
pKa [20]: 7.91
EC50 [15]: 23.1 µM

CC(C)NC1=NS(=O)(=O)c2cc(C#N)ccc2N1
pKa [20]: 8.56
Residual insulin release [9]: 82.2%
Residual insulin release [21]: 23.5%
EC50 [15]: 42.7 µM

CCCNC1=NS(=O)(=O)c2cc([N+](=O)[O-])ccc2N1
EC50 [22]: 15.7 µM
Residual insulin release [5]: 88.9%

COc1ccc2c(c1)S(=O)(=O)NC(NC(C)C)=N2
EC50 [23]: 274 µM
Residual insulin release [8]: 4.4%
Residual insulin release [24]: 8.5%
Residual insulin release [25]: 67.6%
IC50 [2]: 3.7 µM
Ratio [3]: 74
pKa [20]: 10.1

Cc1ccc2c(c1)S(=O)(=O)N=C(NC(C)C)N2
Residual insulin release [1]: 71.3%
Residual insulin release [26]: 8.5%
IC50 [2]: 2 µM
Ratio [3]: 100
pKa [20]: 10.2
Residual insulin release [27]: 3.5%
EC50 [28]: 200 µM

CCC(C)NC1=NS(=O)(=O)c2cc(OC)ccc2N1 (centres undefined)
Residual insulin release [1]: 92.4%
IC50 [2]: 4 µM
Ratio [3]: 4.4
Residual insulin release [9]: 23.4%
Residual insulin release [29]: 8.5%
EC50 [15]: 17.5 µM

N#Cc1ccc2c(c1)S(=O)(=O)N=C(NC1CCC1)N2
Residual insulin release [9]: 102.6%
Residual insulin release [21]: 54.3%
EC50 [15]: 57.9 µM

CCCNC1=NS(=O)(=O)c2ccccc2N1
Residual insulin release [30]: 54.2%
Residual insulin release [31]: 93.8%
EC50 [15]: > 300 µM

Cc1ccc2c(c1)S(=O)(=O)NC(NC1CCC1)=N2
Residual insulin release [24]: 19.7%
Residual insulin release [32]: 3.7%
IC50 [2]: 5.6 µM
Ratio [3]: 10
Residual insulin release [17]: 99.5%
EC50 [15]: 58.4 µM

CC(C)NC1=NS(=O)(=O)c2cc(C(F)(F)F)ccc2N1
Residual insulin release [33]: 7.4%
EC50 [7]: 13.1 µM
IC50 [2]: 1.7 µM
Ratio [3]: 7.7
pKa [20]: 8.96
Residual insulin release [27]: 7.1%
Residual insulin release [10]: 71.5%

CCNC1=NS(=O)(=O)c2ccccc2N1
Residual insulin release [16]: 25.8%
Residual insulin release [17]: 77.4%
EC50 [15]: > 300 µM

CCC(C)NC1=NS(=O)(=O)c2cc(C)ccc2N1 (centres undefined)
Residual insulin release [34]: 50.7%
IC50 [2]: 11.2 µM
Ratio [3]: 1.4
Residual insulin release [35]: 93.6%
EC50 [36]: 15.5 µM

CCCNC1=NS(=O)(=O)c2cc(C(F)(F)F)ccc2N1
Residual insulin release [18]: 52%
Residual insulin release [11]: 77.9%
EC50 [15]: 2.9 µM

CC(C)NC1=NS(=O)(=O)c2cc(Cl)ccc2N1
EC50 [7]: 36.3 µM
Residual insulin release [37]: 4.9%
IC50 [2]: 0.7 µM
Residual insulin release [38]: 36.2%
Ratio [3]: 52
Residual insulin release [39]: 5.7%

CC(C)C(C)NC1=NS(=O)(=O)c2cnccc2N1 (centres undefined)
Residual insulin release [34]: 13.7%
IC50 [40]: 154 µM
Residual insulin release [41]: 8.6%
Ratio [3]: 35
EC50 [13]: 154 µM
Residual insulin release [42]: 70.5%
